Assay results as given in ChEMBL document CHEMBL1123307, “Peptides as receptor selectivity modulators of opiate pharmacophores” (J Med Chem, 1986).
Where a name gives a salt, the structure may show the parent alone. Residues, ends and D or L forms follow the SMILES beside them. *: point of attachment. X2 = O=C(N/N=C1/CC[C@@]2(O)[C@H]3Cc4ccc(O)c5c4[C@@]2(CCN3CC2CC2)[C@H]1O5)*; X1 = CN1CC[C@]23c4c5ccc(O)c4O[C@H]2/C(=N\NC(=O)*)CC[C@@]3(O)[C@H]1C5

Legend:
[1] = target: Kappa-type opioid receptor (Cavia porcellus, UniProt P41144); test: Binding affinity against Opioid receptor kappa 1 of guinea pig brain membranes using 1 nM of (-)-[3H]ethylketazocine as radioligand
Procedure, shortened: (§1)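 Incubations in 50 mM Tris buffer, pH 7.4, with 100 mM NaCl and bacitracin (50 μg/mL).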

[2] = target: Mu-type opioid receptor (Cavia porcellus, UniProt P97266); test: Binding affinity against Opioid receptor mu 1 of guinea pig brain membranes using 0.5 nM of [3H]naloxone as radioligand; procedure, shortened: as §1
Chain of Mu-type opioid receptor (P97266 whole entry): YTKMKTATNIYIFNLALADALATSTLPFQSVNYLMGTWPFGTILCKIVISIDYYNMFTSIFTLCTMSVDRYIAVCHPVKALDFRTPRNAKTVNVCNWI

Chain of Kappa-type opioid receptor (P41144 whole entry): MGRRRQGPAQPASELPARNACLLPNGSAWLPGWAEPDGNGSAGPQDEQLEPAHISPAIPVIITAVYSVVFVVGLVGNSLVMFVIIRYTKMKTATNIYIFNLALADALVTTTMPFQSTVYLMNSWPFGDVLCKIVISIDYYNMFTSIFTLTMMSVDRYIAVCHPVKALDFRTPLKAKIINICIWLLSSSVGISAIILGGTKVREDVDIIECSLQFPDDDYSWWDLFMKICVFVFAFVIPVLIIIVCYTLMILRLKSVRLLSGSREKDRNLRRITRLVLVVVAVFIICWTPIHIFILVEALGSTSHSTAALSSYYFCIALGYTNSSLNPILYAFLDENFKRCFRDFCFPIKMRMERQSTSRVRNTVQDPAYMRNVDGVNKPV

## CC(C)CC(NC(=O)C(Cc1ccccc1)NC(=O)N/N=C1/CC[C@@]2(O)C3Cc4ccc(O)c5c4C2(CCN3C)[C@H]1O5)C(=O)O (some centres undefined)
[1]
  Ki: 96 nM
[2]
  Ki: 14.8 nM

## CC(C)CC(NC(=O)C(Cc1ccccc1)NC(=O)N/N=C1/CC[C@@]2(O)C3Cc4ccc(O)c5c4C2(CCN3CC2CC2)[C@H]1O5)C(=O)O (some centres undefined)
[1]
  Ki: 2.8 nM
[2]
  Ki: 0.76 nM

## CC[C@H](C)[C@H](NC(=O)[C@H](CCCNC(=N)N)NC(=O)[C@H](CCCNC(=N)N)NC(=O)[C@H](CC(C)C)NC(=O)[C@H](Cc1ccccc1)NC(=O)CNC(=O)CNC(=O)[C@@H](N)Cc1ccc(O)cc1)C(=O)OC
[1]
  Ki: 40 nM
[2]
  Ki: 340 nM

## CC[C@H](C)[C@H](NC(=O)[C@H](CCCN=C(N)N)NC(=O)[C@H](CCCN=C(N)N)NC(=O)[C@H](CC(C)C)NC(=O)[C@H](Cc1ccccc1)NC(=O)N/N=C1/CC[C@@]2(O)[C@H]3Cc4ccc(O)c5c4[C@@]2(CCN3C)[C@H]1O5)C(=O)OC (X1-FLRRI-OMe)
[1]
  Ki: 9.8 nM
[2]
  Ki: 15.5 nM

## CC[C@H](C)[C@H](NC(=O)[C@H](CCCN=C(N)N)NC(=O)[C@H](CCCN=C(N)N)NC(=O)[C@H](CC(C)C)NC(=O)[C@H](Cc1ccccc1)NC(=O)N/N=C1/CC[C@@]2(O)[C@H]3Cc4ccc(O)c5c4[C@@]2(CCN3CC2CC2)[C@H]1O5)C(=O)OC (X2-FLRRI-OMe)
[1]
  Ki: 2.2 nM
[2]
  Ki: 2.3 nM

## NC(=O)N/N=C1/CC[C@@]2(O)C3Cc4ccc(O)c5c4C2(CCN3CC2CC2)[C@H]1O5 (some centres undefined) [NALTREXONE SEMICARBAZONE]
[1]
  Ki: 2.6 nM
[2]
  Ki: 0.48 nM

## CN1CCC23c4c5ccc(O)c4O[C@H]2/C(=N\NC(N)=O)CC[C@@]3(O)C1C5 (some centres undefined) [OXYMORPHONE SEMICARBAZONE HYDROCHLORIDE]
[1]
  Ki: 179 nM
[2]
  Ki: 14.5 nM
